Data on three compounds can be found in paper PMC4836853 (Arteriosclerosis, thrombosis, and vascular biology, 2016).

“Also recorded” adds a separate entry of the source. Where two headings read alike, the source gives them in different places. Peptide text beside a SMILES is read from it. * marks the point of attachment. Palmitoyl = CCCCCCCCCCCCCCCC(=O)*

Data set [1] addresses T1, PAR1 (Homo sapiens, UniProt P25116).
T1 sequence (P25116 22-425): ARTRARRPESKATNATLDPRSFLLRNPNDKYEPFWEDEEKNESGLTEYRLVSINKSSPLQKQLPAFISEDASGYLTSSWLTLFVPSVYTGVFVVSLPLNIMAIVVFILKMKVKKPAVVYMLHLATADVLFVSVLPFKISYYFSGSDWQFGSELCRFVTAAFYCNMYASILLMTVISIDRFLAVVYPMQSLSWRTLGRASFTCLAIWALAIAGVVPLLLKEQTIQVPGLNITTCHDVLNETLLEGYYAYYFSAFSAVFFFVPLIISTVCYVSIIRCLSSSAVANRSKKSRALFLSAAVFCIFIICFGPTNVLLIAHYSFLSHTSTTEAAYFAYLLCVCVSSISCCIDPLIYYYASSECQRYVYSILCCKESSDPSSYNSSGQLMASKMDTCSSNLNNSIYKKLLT
The experiment in a line: Ex vivo platelet aggregation to PAR1 agonist SFLLRN. Type of data set: in vivo. The following applies: for inhibition at 2 mg/kg: read-out: inhibition of final aggregation to 8 μmol/L SFLLRN, 2 mg/kg.

Data set [2] is described as follows: Pharmacokinetics of PZ-128 in plasma and urine after 1 to 2 hours iv infusion. Type of data set: in vivo, human.
The nature of data set [3]: Safety, tolerability and hemostasis parameters in phase 1 subjects. Type of data set: in vivo, human. The method in brief:
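Single ascending IV doses went to subjects with CAD or multiple CAD risk factors. Cohorts of 0.01–2 mg/kg received 1-h infusions; a final 0.5 mg/kg cohort received a 2-h infusion after antiallergic premedication. Assessments were at baseline, 0.5, 1, 2, 6 and 24 h, and 7–10 days. APTT, INR, ACT and bleeding time were regressed on dose using repeated-measures mixed-effects models with Bonferroni post hoc correction.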

Data set [4] has as its target T1, PAR1. The following applies: cited from earlier work.
In data set [5] the target is T1, PAR1. The conditions noted are these: cited from earlier work. This is another data set of the same source.

Consider `CCCCCCCCCCCCCCCC(=O)N[C@@H](CCCCN)C(=O)N[C@@H](CCCCN)C(=O)N[C@@H](CO)C(=O)N[C@@H](CCCNC(=N)N)C(=O)N[C@@H](C)C(=O)N[C@@H](CC(C)C)C(=O)N[C@@H](Cc1ccccc1)C(N)=O` [PZ-128] (Palmitoyl-KKSRALF-NH2), for which the inhibition at 2 mg/kg in data set [1] (1 to 2-hour time points) lay within 96 to 98%. For the same compound, in data set [1] (6 to 192-hour time points), the inhibition at 2 mg/kg lay in the range of 15 to 21%. In addition, the inhibition at 0.3 mg/kg in data set [1] (read-out: mean inhibition of platelet aggregation (final), 8 μmol/L SFLLRN, 0.3 mg/kg, 30 minutes to 6 hours) fell in the range of 20 to 40%. The inhibition at 0.5 mg/kg in data set [1] (read-out: mean inhibition of platelet aggregation (final), 8 μmol/L SFLLRN, 0.5 mg/kg, 30 minutes to 6 hours) fell in the range of 40 to 60%. Besides, in data set [2] (all subjects), the “drug in plasma at 24 to 192 hours” value is “undetectable; also recorded: no detectable drug”. For the same compound, the PZ-128 in urine entry in data set [2] (any time point, all subjects) is “nondetectable; also recorded: little or no PZ-128 detected; also recorded: not renally cleared”. Besides, in data set [2] (human, plasma, intravenous), the Cmax (commonly the peak of the concentration-time curve) was in the range of 4700 to 21500 nM and the distribution volume (Vd) – broadly, the apparent volume that relates the amount in the body to the concentration in plasma or blood – lay within 0.11 to 0.17 L/kg. In data set [2] (human, plasma, intravenous, 0.5 mg/kg), this compound came in with a maximum concentration (Cmax) of 1800 to 2700 nM. In addition, in data set [2] (human, plasma, iv), the half-life (commonly the time in which the quantity being followed falls by half) was 1.3 to 1.8 h and the level at time molar was in the range of 1000 to 3000 nM. In data set [2] (human, plasma, iv, 0.5 mg/kg), the level at time molar at 6 h was under 500 nM. Also, the “peak plasma drug levels, 2-mg/kg versus 1-mg/kg cohort” value in data set [2] (in vivo) came out at 2 fold. The “tolerability / allergic response” value in data set [3] (0.5 mg/kg, 2-hour infusion, antiallergic premedication) is given as “none of these subjects had an allergic response; also recorded: appeared to be well tolerated”. Moreover, the tolerability result in data set [3] (0.01-, 0.03-, 0.1-, and 0.3-mg/kg, 1-hour intravenous infusion) is reported as “well tolerated”. In addition, in data set [3] (0.5–2 mg/kg), the “transient tingling or numb sensation in the skin” value is reported as “commonly reported”. For the same compound, in data set [3] (2-mg/kg dose over the 1-hour infusion), the “subjects with no hemodynamic effects” value stood at 50%. In addition, in data set [3] (any dose), the “effects on coagulation, hemostasis parameters, or bleeding” value is given as “No significant effects” and the “heart rate, ECG parameters (RR, PR, QRS, QT, QTc, QTd) or pulmonary function” value is “no significant changes”. The “most important adverse event” value in data set [3] (highest doses (1–2 mg/kg), 1-hour infusion) is reported as “acute allergic reactions”. The “clinical chemistry, hematology, urinalysis” value in data set [3] (human, in vivo) was “not significantly affected”.
For `CCOC(=O)N[C@@H]1CC[C@@H]2[C@@H](C1)C[C@H]1C(=O)O[C@H](C)[C@H]1[C@H]2/C=C/c1ccc(-c2cccc(F)c2)cn1` [Vorapaxar, vorapaxar], in data set [4] (40-mg loading dose (≈0.4 mg/kg)), the “inhibition of SFLLRN-induced aggregation at 2 hours” value is at least 80%. For the same compound, in data set [4] (40-mg oral loading dose), the “inhibition of SFLLRN-induced aggregation at 30 minutes” value is recorded as “no appreciable inhibition”.
`CCOc1cc2c(c(F)c1OCC)C(=N)N(CC(=O)c1cc(N3CCOCC3)c(OC)c(C(C)(C)C)c1)C2` [atopaxar]: the “time to maximal platelet inhibition after the loading dose” value in data set [5] (LANCELOT-ACS subjects) was 6 h. The QTc interval entry in data set [5] (higher dose levels) is “prolongation of the QTc interval was observed in some individuals”.
